Assay results as given in ChEMBL document CHEMBL1148905, “Cytotoxic constituents of roots of Chaerophyllum hirsutum” (J Nat Prod, 2004).
Where a name gives a salt, the structure may show the parent alone.

Columns and labels:
Type in all cases: functional, cell-based
[1] = system: HL-60; assay: Cytotoxicity against human HL60 cells after 72 hrs by MTT assay; conditions: HL-60, 72 h
Summary of the method: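 HL-60 leukaemia cells in exponential growth, resuspended at 1 × 10^5 cells/mL in RPMI 1640 with 10% FBS, penicillin G and streptomycin. Drug exposure for 72 h, then viability by MTT. Growth at each concentration expressed as % of untreated controls. IC50 (50% growth inhibition) by linear regression. Mean ± SEM of three independent experiments. Doxorubicin hydrochloride as reference.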

[2] = system: LoVo; assay: Cytotoxicity against human doxorubicin-resistant LoVo cells after 72 hrs by MTT assay
Summary of the method: (§1)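 Parental LoVo and the mdr-expressing (P-glycoprotein) LoVo/Doxo intestinal adenocarcinoma lines cultured in Ham's F12. Exponentially growing cells seeded at 5 × 10^4 cells/mL and allowed 18 h adherence before drug. MTT viability at 72 h. Growth as % of untreated controls, IC50 by linear regression. Mean ± SEM, three independent experiments. Doxorubicin hydrochloride as reference.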

[3] = system: LoVo; assay: Cytotoxicity against human LoVo cells after 72 hrs by MTT assay; summary of the method: as §1
[4] = system: HT-1080; assay: Cytotoxicity against human HT1080 cells after 72 hrs by MTT assay; conditions: HT-1080, 72 h
Summary of the method: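 HT1080 cells grown in DMEM with 10% FBS, penicillin G and streptomycin. Exponentially growing cultures seeded at 5 × 10^4 cells/mL and left to adhere 18 h before drug addition. MTT viability read after 72 h. Growth as % of untreated controls, IC50 by linear regression. Mean ± SEM of three independent experiments. Doxorubicin hydrochloride as reference.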

| Structure (SMILES) | IC50 [1] | IC50 [2] | IC50 [3] | IC50 [4] |
| --- | --- | --- | --- | --- |
| COc1cccc2c1C(=O)c1c(O)c3c(c(O)c1C2=O)C[C@@](O)(C(=O)CO)C[C@@H]3O[C@H]1C[C@H](N)[C@H](O)[C@H](C)O1 [DOXORUBICIN HYDROCHLORIDE] | 0.01 µM | 13.2 µM | 0.2 µM | 0.012 µM |
| O=C(O)/C(=C/c1ccc(O)cc1)[C@@H](C(=O)O)C(=O)c1ccc(O)cc1 | 11.5 µM | 19.6 µM | 16.4 µM | 30.6 µM |
| COc1cc2ccc(=O)oc2cc1O [SCOPOLETIN] | 9.5 µM | 18.5 µM | 7.3 µM | 12.5 µM |
| C=C[C@@H](O)C#CC#C[C@@H](O)/C=C\CCCCCCC [FALCARINDIOL] | 8.9 µM | > 40 µM | 4.3 µM | 13 µM |
| COC(=O)/C=C/c1ccc(O)c(O)c1 [METHYLCAFFEATE] | 7.5 µM | > 40 µM | 5.8 µM | 11.1 µM |
| O=C1O[C@@H](c2ccc(O)cc2)[C@H](C(=O)O)/C1=C\c1ccc(O)cc1 (relative stereo) | 11.3 µM | > 40 µM | 13.9 µM | 36 µM |
